ChEMBL document CHEMBL4033667, “Design, synthesis, and identification of a novel napthalamide-isoselenocyanate compound NISC-6 as a dual Topoisomerase-IIα and Akt pathway inhibitor, and evaluation of its anti-melanoma activity” (Eur J Med Chem, 2017)
The source made the active and inactive calls. No cut-off for these calls is given here.

What was measured:
[1] = biological target: DNA topoisomerase 2-alpha (Homo sapiens) (UniProt P11388); test: Inhibition of human DNA topoisomerase 2alpha assessed as decrease in relaxation of supercoiled pBR322 DNA at 0.5 to 5 uM after 1 hr by ethidium bromide staining-based agarose gel electrophoresis
How it was run: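 Kit-based relaxation assay: supercoiled plasmid DNA with 4 units of human Topo-IIα in assay buffer plus test agent or DMSO at 37 °C (1 h in legend, 30 min in methods). Stopped with 10% SDS, then proteinase K 15 min at 37 °C. Run on 1% agarose 1-2 h, ethidium bromide 2 h, destain 15 min in TAE, UV imaging.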

UACC-903 [2] = test: Antiproliferative activity against human UACC-903 cells harboring BRAF V600E mutant after 24 hrs by MTT assay; type: functional, cell-based; conditions: UACC-903, 24 h
How it was run: (§1)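 MTT viability in melanoma lines grown in DMEM with 10% FBS and pen/strep at 37 °C, 5% CO2. 3000 cells/well, settled overnight, then exposed to compound (0 to 50 µM) in triplicate for 24, 48 or 72 h. MTT (5.0 mg/mL solution) added 3 h before termination. IC50 from non-linear regression (variable slope), mean ± SD.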

UACC-903 [3] = test: Antiproliferative activity against human UACC-903 cells harboring BRAF V600E mutant after 48 hrs by MTT assay; type: functional, cell-based; conditions: UACC-903, 48 h; how it was run: as §1
UACC-903 [4] = test: Antiproliferative activity against human UACC-903 cells harboring BRAF V600E mutant after 72 hrs by MTT assay; type: functional, cell-based; conditions: UACC-903, 72 h; how it was run: as §1
[5] = Antiproliferative activity against human 1205 Lu cells harboring BRAF V600E mutant after 24 hrs by MTT assay; type: functional, cell-based; how it was run: as §1
[6] = Antiproliferative activity against human 1205 Lu cells harboring BRAF V600E mutant after 48 hrs by MTT assay; type: functional, cell-based; how it was run: as §1
[7] = Antiproliferative activity against human 1205 Lu cells harboring BRAF V600E mutant after 72 hrs by MTT assay; type: functional, cell-based; how it was run: as §1
[8] = Antiproliferative activity against human A375M cells harboring BRAF V600E mutant after 24 hrs by MTT assay; type: functional, cell-based; how it was run: as §1
[9] = Antiproliferative activity against human A375M cells harboring BRAF V600E mutant after 48 hrs by MTT assay; type: functional, cell-based; how it was run: as §1
[10] = Antiproliferative activity against human A375M cells harboring BRAF V600E mutant after 72 hrs by MTT assay; type: functional, cell-based; how it was run: as §1
CHL-1 [11] = test: Antiproliferative activity against human CHL-1 cells harboring wild type BRAF after 24 hrs by MTT assay; type: functional, cell-based; conditions: CHL-1, 24 h; how it was run: as §1
CHL-1 [12] = test: Antiproliferative activity against human CHL-1 cells harboring wild type BRAF after 48 hrs by MTT assay; type: functional, cell-based; conditions: CHL-1, 48 h; how it was run: as §1
CHL-1 [13] = test: Antiproliferative activity against human CHL-1 cells harboring wild type BRAF after 72 hrs by MTT assay; type: functional, cell-based; conditions: CHL-1, 72 h; how it was run: as §1
NHDF [14] = test: Cytotoxicity against human NHDF cells assessed as reduction in cell viability at 2.5 uM after 48 hrs by MTT assay; type: cell-based
How it was run: (§2)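 nHDF normal fibroblasts grown in serum-free fibroblast basal medium with growth kit and pen/strep/amphotericin B. Treated 48 h at set concentrations, with viability read by MTT assay.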

NHDF [15] = test: Cytotoxicity against human NHDF cells assessed as reduction in cell viability at 5 uM after 48 hrs by MTT assay; type: cell-based; how it was run: as §2

Chain of DNA topoisomerase 2-alpha (Homo sapiens) (P11388 whole entry): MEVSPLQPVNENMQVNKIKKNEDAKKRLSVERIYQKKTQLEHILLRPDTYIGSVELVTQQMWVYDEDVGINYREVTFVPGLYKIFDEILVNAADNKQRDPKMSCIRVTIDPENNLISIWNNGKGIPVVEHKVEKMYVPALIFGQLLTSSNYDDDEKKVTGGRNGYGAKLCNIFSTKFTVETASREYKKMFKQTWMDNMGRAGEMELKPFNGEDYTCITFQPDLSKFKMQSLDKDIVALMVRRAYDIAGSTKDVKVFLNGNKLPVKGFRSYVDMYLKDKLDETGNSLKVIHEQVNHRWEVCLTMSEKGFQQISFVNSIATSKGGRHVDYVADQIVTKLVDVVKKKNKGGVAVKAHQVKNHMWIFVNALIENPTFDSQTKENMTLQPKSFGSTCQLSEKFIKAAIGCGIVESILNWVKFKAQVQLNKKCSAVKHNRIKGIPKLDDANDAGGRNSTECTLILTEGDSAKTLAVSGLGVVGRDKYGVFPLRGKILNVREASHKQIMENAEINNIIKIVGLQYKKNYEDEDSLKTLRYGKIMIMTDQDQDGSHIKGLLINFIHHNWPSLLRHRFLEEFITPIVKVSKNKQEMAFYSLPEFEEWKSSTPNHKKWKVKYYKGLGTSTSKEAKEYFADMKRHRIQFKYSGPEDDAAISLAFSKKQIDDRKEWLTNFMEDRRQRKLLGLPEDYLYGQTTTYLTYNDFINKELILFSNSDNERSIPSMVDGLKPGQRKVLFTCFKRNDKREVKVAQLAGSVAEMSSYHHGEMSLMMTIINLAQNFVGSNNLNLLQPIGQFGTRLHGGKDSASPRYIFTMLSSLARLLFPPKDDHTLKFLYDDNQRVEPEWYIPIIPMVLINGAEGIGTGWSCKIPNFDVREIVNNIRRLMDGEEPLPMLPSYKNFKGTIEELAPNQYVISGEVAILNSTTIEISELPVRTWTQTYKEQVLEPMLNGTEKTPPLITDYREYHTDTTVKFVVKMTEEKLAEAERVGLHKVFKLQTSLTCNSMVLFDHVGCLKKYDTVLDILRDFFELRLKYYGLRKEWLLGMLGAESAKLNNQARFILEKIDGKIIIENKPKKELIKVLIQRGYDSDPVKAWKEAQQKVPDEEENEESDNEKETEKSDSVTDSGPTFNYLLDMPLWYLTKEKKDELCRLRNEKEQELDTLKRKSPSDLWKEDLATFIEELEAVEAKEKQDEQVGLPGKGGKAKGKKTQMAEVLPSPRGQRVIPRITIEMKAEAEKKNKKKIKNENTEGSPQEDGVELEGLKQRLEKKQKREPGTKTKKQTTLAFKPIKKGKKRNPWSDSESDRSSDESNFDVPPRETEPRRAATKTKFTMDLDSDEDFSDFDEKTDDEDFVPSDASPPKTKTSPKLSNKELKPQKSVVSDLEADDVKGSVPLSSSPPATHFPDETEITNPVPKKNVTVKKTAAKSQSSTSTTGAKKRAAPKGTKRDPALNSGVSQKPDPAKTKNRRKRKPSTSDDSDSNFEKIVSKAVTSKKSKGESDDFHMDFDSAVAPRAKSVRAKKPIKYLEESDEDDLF

SMILES | inhibition [1] | IC50 (UACC-903 [2]) [µM] | IC50 (UACC-903 [3]) [µM] | IC50 (UACC-903 [4]) [µM] | IC50 [5] [µM] | IC50 [6] [µM] | IC50 [7] [µM] | IC50 [8] [µM] | IC50 [9] [µM] | IC50 [10] [µM] | IC50 (CHL-1 [11]) [µM] | IC50 (CHL-1 [12]) [µM] | IC50 (CHL-1 [13]) [µM] | Activity (NHDF [14]) [%] | Activity (NHDF [15]) [%]
COc1cc([C@@H]2c3cc4c(cc3[C@@H](O[C@@H]3O[C@@H]5CO[C@@H](C)O[C@H]5[C@H](O)[C@H]3O)[C@H]3COC(=O)[C@H]23)OCO4)cc(OC)c1O | Active |  |  |  |  |  |  |  |  |  |  |  |  |  | 
CN(C)CCN1C(=O)c2cccc3cc([N+](=O)[O-])cc(c23)C1=O [MITONAFIDE] | Active | 11.4 | 0.8 | 0.5 | 11.1 | 0.9 | 0.6 | 3.8 | 1.5 | 1.3 | 2.8 | 0.9 | 0.5 | < 20 | < 20
N=C(N)[Se]CCN1C(=O)c2cccc3cccc(c23)C1=O |  | 46.8 | 12.8 | 12.1 | 46.8 | 11.5 | 8.2 | > 50 | 17.9 | 28.7 | 17.9 | 5.2 | 5.1 |  | 
